{"source": "ChEMBL document CHEMBL1125593", "about": "“Synthesis and biological evaluation of substituted benzenesulfonamides as novel potent membrane-bound phospholipase A2 inhibitors” (1991)", "key": {"[1]": {"system": "membrane-bound phospholipase A2 (Oryctolagus cuniculus)", "experiment": "Tested in vitro for inhibition of phospholipase A2 (PLA2) in rabbit heart membranes."}, "[2]": {"system": "Rattus norvegicus", "experiment": "Compound was tested for the % inhibition rate of infarct size (myoglobin depleted area) on iv administration 15 min prior to the ligation at a dose of 1 mg/kg.", "assay_type": "functional"}, "[3]": {"system": "Rattus norvegicus", "experiment": "Compound was tested for the % inhibition rate of infarct size (myoglobin depleted area) on iv administration 15 min prior to the ligation at a dose of 10 mg/kg.", "assay_type": "functional"}, "[4]": {"system": "Rattus norvegicus", "experiment": "Compound was tested for the % inhibition rate of infarct size (myoglobin depleted area) on iv administration 15 min prior to the ligation at a dose of 0.3 mg/kg.", "assay_type": "functional"}, "[5]": {"system": "Rattus norvegicus", "experiment": "Compound was tested for the % inhibition rate of infarct size (myoglobin depleted area) on iv administration 15 min prior to the ligation at a dose of 1.0 mg/kg.", "assay_type": "functional"}, "[6]": {"system": "Rattus norvegicus", "experiment": "Compound was tested for the % inhibition rate of infarct size (myoglobin depleted area) on iv administration 15 min prior to the ligation at a dose of 0.1 mg/kg.", "assay_type": "functional"}, "[7]": {"system": "membrane-bound phospholipase A2 (Oryctolagus cuniculus)", "experiment": "Compound was tested for the percent inhibition of phospholipase A2 (PLA2) in rabbit heart membranes at a concentration of 100 uM."}, "[8]": {"system": "Rattus norvegicus", "experiment": "Compound was tested for the % inhibition rate of infarct size (myoglobin depleted area) on sc administration 15 min prior to the ligation at a dose of 75.0 mg/kg.", "assay_type": "functional", "conditions": "route subcutaneous", "procedure,_shortened": "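Sprague-Dawley rats (180–260 g) were anesthetized with diethyl ether and the left main coronary artery was ligated 1–2 mm from its origin for 3 h. Compound was given sc 15 min before ligation, and rats dying within 3 h were excluded. Infarct size was scored as the myoglobin-depleted area by immunohistochemistry and image analysis, with inhibition taken versus untreated animals, mean ± SEM.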"}}, "data": [{"smiles": "CN(C(=O)/C=C/c1ccc(O)c(O)c1)c1ccc(S(=O)(=O)NC2CCc3ccccc3C2)cc1", "note": "(stereo not drawn)", "values": [{"measurement": "IC30", "setting": "[1]", "result": 5070, "unit": "nM"}]}, {"smiles": "CN(C(=O)/C=C/c1ccc(O)c(O)c1)c1ccc(S(=O)(=O)NC2CCCCC2)cc1", "values": [{"measurement": "IC30", "setting": "[1]", "result": 1450, "unit": "nM"}]}, {"smiles": "CN(C(=O)/C=C/c1ccc(O)cc1)c1ccc(S(=O)(=O)NC2CCCCCC2)cc1", "values": [{"measurement": "IC30", "setting": "[1]", "result": 1240, "unit": "nM"}]}, {"smiles": "CC(C)NS(=O)(=O)c1ccc(N(C)C(=O)/C=C/c2ccc(O)c(O)c2)cc1", "values": [{"measurement": "IC30", "setting": "[1]", "result": 30000, "unit": "nM"}]}, {"smiles": "Cc1cccc(CCNS(=O)(=O)c2ccc(N(C)C(=O)/C=C/c3ccc(S(C)(=O)=O)cc3)cc2)n1", "values": [{"measurement": "IC30", "setting": "[1]", "result": 66, "unit": "nM"}, {"measurement": "Inhibition rate", "setting": "[2]", "result": 5.6, "unit": "%"}, {"measurement": "Inhibition rate", "setting": "[3]", "result": 21.9, "unit": "%"}]}, {"smiles": "COc1ccc(CCN(C)CCCC(C#N)(c2ccc(OC)c(OC)c2)C(C)C)cc1OC", "note": "(stereo not drawn)", "values": [{"measurement": "Inhibition rate", "setting": "[4]", "result": 0.1, "unit": "%"}, {"measurement": "Inhibition rate", "setting": "[5]", "result": 19.2, "unit": "%"}, {"measurement": "Inhibition rate", "setting": "[6]", "result": 0.7, "unit": "%"}]}, {"smiles": "CN(C(=O)/C=C/c1ccc(O)c(O)c1)c1ccc(S(=O)(=O)NC2CCCC2)cc1", "values": [{"measurement": "IC30", "setting": "[1]", "result": 5430, "unit": "nM"}]}, {"smiles": "CN(C(=O)/C=C/c1ccc(S(C)(=O)=O)cc1)c1ccc(S(=O)(=O)NC2CCCCCC2)cc1", "values": [{"measurement": "IC30", "setting": "[1]", "result": 16, "unit": "nM"}]}, {"smiles": "Cc1cccc(CCN(C)S(=O)(=O)c2ccc(N(C)C(=O)/C=C/c3ccc(S(C)(=O)=O)cc3)cc2)n1", "values": [{"measurement": "IC30", "setting": "[1]", "result": 65, "unit": "nM"}]}, {"smiles": "CN(C(=O)/C=C/c1ccc(S(C)(=O)=O)cc1)c1ccc(S(=O)(=O)N2CCCN(Cc3ccccc3)CC2)cc1", "values": [{"measurement": "IC30", "setting": "[1]", "result": 64, "unit": "nM"}]}, {"smiles": "CN(C(=O)/C=C/c1ccc(-n2ccnc2)cc1)c1ccc(S(=O)(=O)NC2CCCCCC2)cc1", "values": [{"measurement": "IC30", "setting": "[1]", "result": 450, "unit": "nM"}]}, {"smiles": "CC(C)CN1CCC(NS(=O)(=O)c2ccc(N(C)C(=O)/C=C/c3ccc(S(C)(=O)=O)cc3)cc2)CC1", "values": [{"measurement": "IC30", "setting": "[1]", "result": 51, "unit": "nM"}]}, {"smiles": "CN(C(=O)/C=C/c1ccc(S(C)(=O)=O)cc1)c1ccc(S(=O)(=O)N2CCCN(CCc3ccccc3)CC2)cc1", "values": [{"measurement": "IC30", "setting": "[1]", "result": 25, "unit": "nM"}]}, {"smiles": "CN(C(=O)/C=C/c1ccc(S(C)(=O)=O)cc1)c1ccc(S(=O)(=O)N2CCN(Cc3ccccc3)CC2)cc1", "values": [{"measurement": "IC30", "setting": "[1]", "result": 220, "unit": "nM"}]}, {"smiles": "CN(C(=O)/C=C/c1ccc(S(C)(=O)=O)cc1)c1ccc(S(=O)(=O)N2CCN(CCc3ccccc3)CC2)cc1", "values": [{"measurement": "IC30", "setting": "[1]", "result": 63, "unit": "nM"}]}, {"smiles": "COC(=O)c1sccc1NC(=O)/C=C/c1ccc(O)c(O)c1", "values": [{"measurement": "inhibition", "setting": "[7]", "result": 31.6, "unit": "%"}]}, {"smiles": "CN(C(=O)/C=C/c1ccc(S(C)(=O)=O)cc1)c1ccc(S(=O)(=O)NC2CCCCN(Cc3ccccn3)C2)cc1", "note": "(stereo not drawn)", "values": [{"measurement": "IC30", "setting": "[1]", "result": 49, "unit": "nM"}]}, {"smiles": "CN(C(=O)/C=C/c1ccc(S(C)(=O)=O)cc1)c1ccc(S(=O)(=O)NCc2ccccn2)cc1", "values": [{"measurement": "IC30", "setting": "[1]", "result": 260, "unit": "nM"}]}, {"smiles": "CN(C(=O)/C=C/c1ccc(S(C)(=O)=O)cc1)c1ccc(S(=O)(=O)NC2CCN(CCc3ccccc3)CC2)cc1", "values": [{"measurement": "Inhibition rate", "setting": "[4]", "result": 18.7, "unit": "%"}, {"measurement": "IC30", "setting": "[1]", "result": 9, "unit": "nM"}, {"measurement": "Inhibition rate", "setting": "[5]", "result": 22.5, "unit": "%"}, {"measurement": "Inhibition rate", "setting": "[6]", "result": 7, "unit": "%"}]}, {"smiles": "CN(C(=O)/C=C/c1ccc(O)c(O)c1)c1ccc(S(=O)(=O)NC2CCCCCC2)cc1", "values": [{"measurement": "IC30", "setting": "[1]", "result": 1750, "unit": "nM"}]}, {"smiles": "CN(C(=O)/C=C/c1ccc(O)c(O)c1)c1ccc(S(=O)(=O)NC2CCc3ccccc32)cc1", "note": "(stereo not drawn)", "values": [{"measurement": "IC30", "setting": "[1]", "result": 6100, "unit": "nM"}]}, {"smiles": "CN(C(=O)/C=C/c1ccc(O)c(F)c1)c1ccc(S(=O)(=O)NC2CCCCCC2)cc1", "values": [{"measurement": "IC30", "setting": "[1]", "result": 5330, "unit": "nM"}]}, {"smiles": "CN(C(=O)/C=C/c1ccc(C#N)cc1)c1ccc(S(=O)(=O)NC2CCCCCC2)cc1", "values": [{"measurement": "IC30", "setting": "[1]", "result": 200, "unit": "nM"}]}, {"smiles": "CN(C(=O)/C=C/c1ccc(O)c(O)c1)c1ccc(S(=O)(=O)NC2Cc3ccccc3C2)cc1", "values": [{"measurement": "IC30", "setting": "[1]", "result": 4640, "unit": "nM"}]}, {"smiles": "CCN(CC)CCCC(C)Nc1c2ccc(Cl)cc2nc2ccc(OC)cc12", "note": "(stereo not drawn) [QUINACRINE]", "values": [{"measurement": "Inhibition rate", "setting": "[8]", "result": 37.4, "unit": "%"}]}, {"smiles": "CN(C(=O)/C=C/c1ccc(S(C)(=O)=O)cc1)c1ccc(S(=O)(=O)NCCc2ccccn2)cc1", "values": [{"measurement": "IC30", "setting": "[1]", "result": 210, "unit": "nM"}]}, {"smiles": "CN1CCC(NS(=O)(=O)c2ccc(N(C)C(=O)/C=C/c3ccc(S(C)(=O)=O)cc3)cc2)CC1", "values": [{"measurement": "IC30", "setting": "[1]", "result": 1000, "unit": "nM"}]}, {"smiles": "NS(=O)(=O)c1ccc(NC(=O)/C=C/c2ccc(O)c(O)c2)cc1", "values": [{"measurement": "IC30", "setting": "[1]", "result": 25000, "unit": "nM"}]}, {"smiles": "CNS(=O)(=O)c1ccc(N(C)C(=O)/C=C/c2ccc(O)c(O)c2)cc1", "values": [{"measurement": "IC30", "setting": "[1]", "result": 44000, "unit": "nM"}]}, {"smiles": "CN(C(=O)/C=C/c1ccc(S(C)(=O)=O)cc1)c1ccc(S(=O)(=O)NC2CCN(Cc3ccccc3)CC2)cc1", "values": [{"measurement": "Inhibition rate", "setting": "[4]", "result": 20.9, "unit": "%"}, {"measurement": "IC30", "setting": "[1]", "result": 28, "unit": "nM"}, {"measurement": "Inhibition rate", "setting": "[5]", "result": 22.1, "unit": "%"}, {"measurement": "Inhibition rate", "setting": "[6]", "result": 1.6, "unit": "%"}]}, {"smiles": "CN(C(=O)/C=C/c1ccc(S(C)(=O)=O)cc1)c1ccc(S(=O)(=O)NC2CCCCN(Cc3ccccc3)C2)cc1", "note": "(stereo not drawn)", "values": [{"measurement": "IC30", "setting": "[1]", "result": 25, "unit": "nM"}]}, {"smiles": "CN(C(=O)/C=C/c1ccc(O)c(O)c1)c1ccc(S(N)(=O)=O)cc1", "values": [{"measurement": "IC30", "setting": "[1]", "result": 13300, "unit": "nM"}]}, {"smiles": "CN(C(=O)/C=C/c1ccc([N+](=O)[O-])cc1)c1ccc(S(=O)(=O)NC2CCCCCC2)cc1", "values": [{"measurement": "IC30", "setting": "[1]", "result": 190, "unit": "nM"}]}]}
